From ChEMBL document CHEMBL4350958, “Rational Design of Short Peptide Variants by Using Kunitzin-RE, an Amphibian-Derived Bioactivity Peptide, for Acquired Potent Broad-Spectrum Antimicrobial and Improved Therapeutic Potential of Commensalism Coinfection of Pathogens” (J Med Chem, 2019)
Active and inactive are the calls of the source. The rule behind the calls is not given here.

Experiments:
Escherichia coli [1] = assay: Antibacterial activity against Escherichia coli ATCC 25922 measured after 18 to 24 hrs in presence of FeCl3; type: functional
Escherichia coli [2] = assay: Antibacterial activity against Escherichia coli K88 measured after 24 hrs; type: functional
Summary of the method: (§1)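 Broth microdilution adapted from NCCLS. Mid-log bacteria were diluted in MHB to a final (0.5–1) × 10^5 CFU mL−1. Peptides were serially diluted in 0.2% BSA and mixed with an equal volume of cells. After 24 h at 37 °C, MIC was read at A492 as the lowest concentration inhibiting 95% of growth. At least three independent experiments, each with three technical replicates.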

Pseudomonas aeruginosa = assay: Antibacterial activity against Pseudomonas aeruginosa ATCC 27853 at sub-MBC measured after 17 serial passages; type: functional, organism-based
Summary of the method: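 P. aeruginosa ATCC 27853 passaged every 24 h by 100-fold dilution in MHB containing sub-MBC drug, for 30 passages. MBC was tested on the cells from each passage. Control cells were passaged in drug-free MHB. Run independently in triplicate with three biological replicates.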

Staphylococcus aureus [3] = assay: Antibacterial activity against Staphylococcus aureus ATCC 29213 measured after 18 to 24 hrs in presence of NaCl; type: functional
[4] = system: Staphylococcus epidermidis; assay: Antibacterial activity against Staphylococcus epidermidis ATCC 12228 measured after 24 hrs; type: functional; summary of the method: as §1
Escherichia coli [5] = assay: Bactericidal activity against Escherichia coli K99 incubated for 24 hrs followed by replating on agar plate and measured after overnight incubation; type: functional; details: for MBC: K99, 24 h, read-out: MBC>99.9
Summary of the method: (§2)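 Mid-log bacteria diluted in MHB to (0.5–1) × 10^5 CFU/mL and mixed 1:1 with peptide serially diluted in 0.2% BSA. After 24 h at 37 °C, 50 μL of each mixture was plated on agar and incubated overnight. MBC taken as the lowest concentration killing >99.9% of cells. At least three independent experiments, each with three technical replicates.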

Candida albicans [6] = assay: Antifungal activity against Candida albicans cgmcc2.2086 measured after 48 hrs in presence of NH4Cl by broth microdilution method; type: functional
Staphylococcus aureus [7] = assay: Antibacterial activity against Staphylococcus aureus ATCC 29213 measured after 18 to 24 hrs in presence of FeCl3; type: functional
Candida tropicalis = assay: Antifungal activity against Candida tropicalis cgmcc2.1975 measured after 48 hrs by broth microdilution method; type: functional
Summary of the method: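 Modified CLSI M27-A2 microdilution. Yeast colonies were diluted in MOPS-buffered RPMI 1640 to a final (0.5–1) × 10^3 CFU mL−1 and mixed with an equal volume of peptide serially diluted in 0.2% BSA. After 48 h at 28 °C, MIC was read at A492 as the lowest concentration inhibiting 95% of growth. At least three independent experiments, each with three technical replicates.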

Escherichia coli [8] = assay: Antibacterial activity against Escherichia coli ATCC 25922 measured after 24 hrs; type: functional; summary of the method: as §1
Salmonella typhimurium = assay: Bactericidal activity against Salmonella typhimurium ATCC 14028 incubated for 24 hrs followed by replating on agar plate and measured after overnight incubation; type: functional; details: for MBC: Salmonella enterica, ATCC 14028, 24 h, read-out: MBC>99.9; summary of the method: as §2
[9] = Therapeutic index, ratio of MHC10 for hemolytic activity in human RBC to MIC95 against Candida albicans cgmcc2.2086; type: toxicity; details: human red blood cells (erythrocytes), read-out: TI
Summary of the method: (§3)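 Therapeutic index = MHC divided by MIC. MHC is the lowest concentration giving >10% lysis of human RBC (1 h, 37 °C, 1-128 µM, A576). MIC is 95% growth inhibition by broth microdilution: bacteria in MHB 24 h at 37 °C; Candida in MOPS-buffered RPMI 1640 at (0.5–1) × 10^3 CFU mL−1, 48 h at 28 °C.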

[10] = Therapeutic index, ratio of MHC10 for hemolytic activity in human RBC to MIC95 against Escherichia coli ATCC 25922; type: toxicity; details: human red blood cells (erythrocytes), pooled result: one value given for 9 cell lines, strains, targets or settings, read-out: TI; summary of the method: as §3
[11] = Conformational stability in 50% trifluoro-ethyl alcohol assessed as alpha-helical structural propensity by measuring absorption spectra at minimum dichroic band at 35 uM by CD spectra analysis; type: physicochemical
Summary of the method: (§4)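 CD spectra from 190 to 250 nm of peptide at 35 μM in 10 mM PBS, 30 mM SDS micelles or 50% TFE, recorded in a 1.0-mm quartz cell. Ellipticity was converted to mean residue ellipticity. Three independent scans, each averaged over more than 3 runs.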

[12] = Conformational stability in sodium dodecyl sulfate at 35 uM by CD spectra analysis; type: physicochemical; summary of the method: as §4
[13] = Therapeutic index, ratio of MHC10 for hemolytic activity in human RBC to MIC95 against methicillin-resistant Staphylococcus aureus ATCC 43300; type: toxicity; details: human red blood cells (erythrocytes), read-out: TI; summary of the method: as §3
Candida parapsilosis = assay: Fungicidal activity against Candida parapsilosis cgmcc2.3989 incubated for 48 hrs followed by replating on YM agar plate and measured after 48 hrs; type: functional
Summary of the method: (§5)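 Yeast diluted in MOPS-buffered RPMI 1640 to (0.5–1) × 10^3 CFU/mL (CLSI M27-A2, modified) and mixed 1:1 with peptide serially diluted in 0.2% BSA. After 48 h at 28 °C, 50 μL per well was plated on YM agar and incubated 48 h at 28 °C. MFC taken as the lowest concentration killing ≥99.9% of cells. Three or more independent experiments, triplicate wells.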

Candida albicans [14] = assay: Fungicidal activity against Candida albicans cgmcc2.2086 incubated for 48 hrs followed by replating on YM agar plate and measured after 48 hrs; type: functional; summary of the method: as §5
Lipopolysaccharide (LPS) = assay: Displacement of BODIPY-TR-cadaverine from Escherichia coli O111:B4 LPS after 1 hr by spectrofluorophotometric method
Summary of the method: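 LPS from E. coli O111:B4 (50 μg/mL) preincubated 4 h with BODIPY-TR-cadaverine (5 μg/mL) in 50 mM Tris, pH 7.4. Mixed with equal volume of peptide (1-64 µM) and incubated 1 h at 37 °C, then fluorescence read. %ΔF = (Fobs−F0)/(F100−F0)×100, with 10 μg mL-1 polymyxin B defining F100. Three technical replicates per experiment.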

[15] = Conformational stability in sodium dodecyl sulfate assessed as beta-sheet conformation by measuring absorption spectra at maximum dichroic band at 35 uM by CD spectra analysis; type: physicochemical; summary of the method: as §4
[16] = Conformational stability in sodium dodecyl sulfate assessed as beta-sheet conformation by measuring absorption spectra at minimum dichroic band at 35 uM by CD spectra analysis; type: physicochemical; summary of the method: as §4

Substance | MIC95 (Escherichia coli [1]) [µM] | MIC95 (Staphylococcus aureus [3]) [µM] | MIC95 (Staphylococcus aureus [7]) [µM] | MIC95 (Escherichia coli [2]; K88, 24 h) [µM] | selectivity ratio [9] | MIC95 ([4]; ATCC 12228, 24 h) [µM] | selectivity ratio [10] | MIC95 (Candida albicans [6]; cgmcc2.2086, 48 h) [µM] | Stability [12] | MIC95 (Candida tropicalis; cgmcc2.1975, 48 h) [µM] | MIC95 (Escherichia coli [8]; ATCC 25922, 24 h) [µM] | selectivity ratio [13] | Activity [11] [nm] | MBC (Escherichia coli [5]) [µM] | MBC (Salmonella typhimurium) [µM] | also measured
GENTAMICIN | 1 | 2 | 1 |  |  |  |  |  |  |  |  |  |  |  |  | MIC95 (Escherichia coli [2]): 1 µM; Activity (Pseudomonas aeruginosa): inactive; MIC95 [4]: 1 µM; MBC>99.9 (Escherichia coli [5]): 0.5 µM; MIC95 (Candida albicans [6]): > 128 µM; MIC95 (Candida tropicalis): > 128 µM; MIC95 (Escherichia coli [8]): 1 µM; MBC>99.9 (Salmonella typhimurium; Salmonella enterica subsp. enterica serovar Typhimurium): 4 µM
H-AAKIILNPKFR-NH2 | > 128 | > 128 | > 128 | > 128 | 2 | > 128 | 2 | > 128 | Unstable | > 128 | > 128 | 2 |  |  |  | Stability [11]: Unstable
H-AARIILRDRFR-NH2 | > 128 | > 128 | > 128 | > 128 | 2 | > 128 | 2 | > 128 | Unstable | > 128 | ≥ 128 | 2 | 208 to 222 |  |  | 
H-AARIILRGRFR-NH2 | 4 | > 128 | 8 | 2 | 5.04 | 8 | 54.3 | > 128 | Unstable | 16 | 4 | 26.9 | 208 to 222 | 8 | 8 | 
H-AARIILRNRFR-NH2 | 32 | > 128 | > 128 | 32 | 2 | > 128 | 9.33 | > 128 | Unstable | > 128 | 32 | 2 | 208 to 222 | 32 | 64 | 
H-AARIILRPRFR-NH2 | 16 | > 128 | > 128 | 16 | 2 | > 128 | 16 | > 128 | Unstable | > 128 | 16 | 2 |  | 32 | 32 | Stability [11]: Unstable
H-AARIILRRRFR-NH2 | 32 | 128 | 16 | 16 | 3.17 | 16 | 14.8 | > 128 | Unstable | 64 | 8 | 13.4 | 208 to 222 | 16 | 64 | MFC<=99.9 (Candida parapsilosis): 128 µM
H-AARIILRWRFR-NH2 | 4 | 4 | 1 | 2 | 50.8 | 1 | 94.1 | 8 |  | 4 | 4 | 215 | 208 to 222 | 4 | 4 | MFC<=99.9 (Candida parapsilosis): 8 µM; MFC<=99.9 (Candida albicans [14]): 8 µM; Activity (Lipopolysaccharide (LPS)): Dose-dependent effect; Wavelength of maximum dichroic band [15]: 200 nm; Activity [16]: 216 to 220 nm
